# According to paper PMC3920952 (Cell Death & Disease, 2013):
# How the values were obtained:
# Jurkat cells [1] = assay: Cell death by propidium iodide staining and flow cytometry; assay type: cell-based; conditions: 15 μM, 18 h, 0.5% FBS; mean of three independent experiments
# Procedure, shortened: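 Cells seeded at 4×10^5/ml in medium with 0.5% FBS and exposed for 18 h to TAT-fused truncated test peptides (15 μM) or TAT alone. Cells were washed in PBS and resuspended in PI solution (50 μg/ml PI, 0.1% sodium citrate, 0.1% Triton X-100). Flow cytometry gave the sub-G1 fraction. Mean ± S.D. of three independent experiments; two-tailed Student's t-test versus TAT.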
# Jurkat cells [2] = assay: ATP-based cell viability assay
# Procedure, shortened: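 Jurkat cells (RPMI, 10% FBS, 1.5 mmol/l L-glutamine) seeded in half-surface 96-well plates. Treated overnight/18 h with test peptide, TAT-only peptide or vehicle under low serum (0.5–5% FBS). Single-concentration runs used 15 μM. ATP measured by CellTiter-Glo luminescence and expressed as % of vehicle-treated control. Single-concentration values are mean ± S.D. of four independent experiments.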
# Jurkat cells [3] = assay: Trypan blue exclusion assay; assay type: cell-based
# Procedure, shortened: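 Jurkat cells cultured in 96-well plates and treated with TAT or test peptide overnight (10–15 μM range). In the caspase-inhibitor arm, cells were preincubated 30 min with zVAD-fmk or vehicle, then treated 17 h (TAT 10 μM). Suspended cells were mixed 1:1 with 0.4% Trypan blue, and viable cells were counted on a TC10 automated counter.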
# K562 cells = assay: Trypan blue exclusion assay; assay type: cell-based; conditions: 20 μM, 15-min treatment
# Procedure, shortened: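 K562 cells were exposed to 20 μM test peptide or TAT in medium with 0.5% FBS, either over a time course (minutes) or for 18 h. Cells in suspension were mixed 1:1 with 0.4% Trypan blue. Viable (dye-negative) cells were counted on an automated cell counter. Values are mean ± S.D.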
# [4] = Particle size by dynamic light scattering; assay type: physicochemical; conditions: PBS pH 7.4, 25 °C
# Procedure, shortened: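 Test peptide at 60 μM in PBS, pH 7.4, at 25 °C was filtered and degassed, then scanned in a 1-mm path quartz cuvette. 90° light scattering was recorded for 3 min. Particle radius was derived by CONTIN analysis of the DLS data.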
# [5] = Tolerability in xenograft-bearing mice; assay type: in vivo, nu/nu mice; conditions: mice treated for 18 days, 2.0 and 8.0 mg/kg daily i.p.
# Procedure, shortened: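 HCT116 cells (1×10^6) injected s.c. into the right flank of 7–8-week-old female nu/nu mice. After 1 week, mice were randomized into four groups of eight. Groups received daily i.p. test peptide (2.0 or 8.0 mg/kg) or TAT (1.3 or 5.3 mg/kg) for 18 days. Body weight was monitored. Liver, brain, heart, lung and spleen sections were assessed by H&E staining.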
molecule,measurement,setting,value
CTADMS [killerFLIP-C],cell death (PI staining),Jurkat cells [1],14.6%
FALFCTSW [scrambled killerFLIP-E],relative ATP levels compared with vehicle-treated cells,"Jurkat cells [2]; 18 h, comparison with scrambled variant (Figure 4c), concentration not given",12.7%
"YGRKKRRQRRR [TAT, reference compound]",cells excluding Trypan blue,"Jurkat cells [3]; 10 μM TAT, 17 h, no zVAD-fmk",78%
same,cell death (Trypan blue exclusion),"Jurkat cells [3]; 10 μM, 17 h",did not induce cell death
same,Trypan blue-negative cells,"Jurkat cells [3]; 20 μM, 15-min treatment",75.2%
same,Trypan blue-negative cells,K562 cells,83%
same,self-assembly into micelles in aqueous solution (DLS),[4],does not
YGRKKRRQRRRREADFFWSLCTADMS [killerFLIP],tolerability,[5],generally well tolerated
same,"cell death, share of Jurkat cells (Trypan blue exclusion)","Jurkat cells [3]; 10–15 μM, overnight",~50%
same,effect on cell viability (relative ATP levels),"Jurkat cells [2]; overnight treatment, various concentrations, low serum (0.5–5% FBS)",concentration-dependent decrease in cell viability
"HGS-ETR2: agonistic anti-TRAIL-R2 antibody used as a positive control for apoptotic cell death (antibody, chains of the INN, looked up, V domains shown) VH: EVQLVQSGGGVERPGGSLRLSCAASGFTFDDYGMSWVRQAPGKGLEWVSGINWNGGSTGYADSVKGRVTISRDNAKNSLYLQMNSLRAEDTAVYYCAKILGAGRGWYFDLWGKGTTVTVSS VL: SSELTQDPAVSVALGQTVRITCQGDSLRSYYASWYQQKPGQAPVLVIYGKNNRPSGIPDRFSGSSSGNTASLTITGAQAEDEADYYCNSRDSSGNHVVFGGGTKLTVL",Trypan blue-negative cells,"Jurkat cells [3]; HGS-ETR2 1 μg/ml, 17 h, after 30 min pre-treatment with 20 μM zVAD-fmk",70%
same,Trypan blue-negative cells,"Jurkat cells [3]; HGS-ETR2 1 μg/ml, 17 h, no zVAD-fmk",11%
